RORa activator: activates the human nuclear receptor RORA | hit rate 1.5% among 65,000 | activation, % at 10 µM | P35398 | CHO-K1 Gal4-RORA LBD luciferase reporter, luminescence; percent increase over mock-subtracted basal signal;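 active = activation above the mean of all tested compounds plus 3 SD, cut at about 49% in these data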
Target sequence (P35398 whole entry, looked up, the tested form may be a part): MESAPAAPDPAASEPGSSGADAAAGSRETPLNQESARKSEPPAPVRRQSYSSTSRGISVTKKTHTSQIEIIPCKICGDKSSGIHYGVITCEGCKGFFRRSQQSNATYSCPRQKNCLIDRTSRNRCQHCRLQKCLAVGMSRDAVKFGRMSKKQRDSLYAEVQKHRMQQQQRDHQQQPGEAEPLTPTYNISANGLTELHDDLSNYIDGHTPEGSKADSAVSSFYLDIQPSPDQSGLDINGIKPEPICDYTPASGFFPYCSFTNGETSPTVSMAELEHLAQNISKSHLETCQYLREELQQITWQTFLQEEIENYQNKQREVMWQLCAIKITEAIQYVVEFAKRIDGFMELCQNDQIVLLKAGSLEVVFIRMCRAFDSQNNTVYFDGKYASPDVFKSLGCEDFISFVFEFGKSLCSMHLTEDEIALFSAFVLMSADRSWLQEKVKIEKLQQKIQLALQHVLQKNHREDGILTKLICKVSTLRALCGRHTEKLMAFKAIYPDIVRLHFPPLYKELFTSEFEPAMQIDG
M1 antagonist: antagonists of rat M1 muscarinic receptor. P08482. CHO-M1 cells, Fluo-4 calcium, ACh EC80 antagonist mode; active compounds read low. B-score at 10 µM. hit rate 3.4% among 64,000;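 active = calcium fluorescence response, raw or row-and-column corrected B-score, differing from the plate sample mean either way at a set confidence level, mostly lower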
M1 ag: agonists of M1 muscarinic receptor | CHO-M1 cells, Fluo-4 calcium fluorescence, agonist mode; active compounds read high | B-score at 10 µM | hit rate 3% among 64,000;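 active = fluorescence rise, raw or as B-score row- and column-corrected plate score, outside the 99.7% band of its plate's samples, either direction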
SF-1 act: activators of human nuclear receptor SF-1; hit rate 1.9% among 65,000; Q13285; activation, % at 10 µM; CHO-K1 Gal4-SF-1 LBD luciferase reporter; % increase over DMSO SF-1-specific signal; AID 522;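 active = activation above the mean activation of all tested compounds plus 3 SD, cut at about 50% in these data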
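Material: Gal4–SF-1 LBD one-hybrid luciferase reporter in CHO-K1 cells | Amount: 4,000 cells per well | Compound dosing: 10 µM single point, 1% DMSO | Schedule: 20 h compound treatment, 37 °C | Measured by: SteadyLite luciferase luminescence | Evaluation: Percent activation versus DMSO | Control set: DMSO-treated SF-1-transfected cells as negative, DMSO-treated mock-transfected cells lacking SF-1 as background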
D1 mod: allosterically modulates the human D1 dopamine receptor; P21728; HEK293 D1, CRE-luciferase, dopamine EC30 potentiation; actives deviate in either direction; B-score at 10 µM; hit rate 5.9% among 58,000;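 active = luminescence count or its row- and column-corrected plate score outside the 99.7% band of the plate's sample wells, on either side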
HePTP inh: inhibitors of human HePTP phosphatase; P35236; inhibition, % at 20 µM; hit rate 0.64% among 110,000; recombinant HePTP phosphatase activity, OD absorbance; in the data active = inhibition above about 50%
D1 mod confirm: confirmation of human D1 dopamine receptor allosteric modulators | shares compounds with D1 mod | HEK293 D1 CRE-luciferase, dopamine EC30 potentiation; active compounds read high | luminescence at 10 µM | hit rate 88% among 2,200;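 active = luminescence in either of two replicates above the same-plate mean plus 3 SD of the low-dose dopamine control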
D1 ag no DA: D1 (human) signaling in absence of dopamine | AID 646 | shares compounds with D1 mod | hit rate 0.8% among 1,900 | luminescence at 10 µM | HEK293 D1 CRE-luciferase, luminescence, no dopamine; active compounds read high; in the data active = luminescence above about 3900
Isoprot counter: alters isoproterenol CRE-luciferase response in HEK293 cells | HEK293 D1 CRE-luciferase, isoproterenol EC30 counter-screen | shares compounds with D1 mod | AID 647 | calls only at 10 µM | hit rate 63% among 2,200;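 active = luminescence in either replicate above plate mean of wells with a partly effective reference agonist dose plus 3 SD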;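 also: isoproterenol raises cAMP through native beta-adrenoceptor Gs so signal bypasses D1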
Hits are given with their value; – = inactive; · = no result shown; + = active, no number. Shown are actives, neighbours in structure and some others; about 8.2% of the full set was active somewhere.

SMILES	RORa activator	M1 antagonist	M1 ag	SF-1 act	D1 mod	HePTP inh	D1 mod confirm	D1 ag no DA	Isoprot counter
CCOC(=O)c1c(C)n(CC(C)C)c2ccc(OC)cc12	·	·	·	·	·	–	·	·	·
Cc1ccc(S(=O)(=O)Cc2ccc(C(=O)N3CCC4(CC3)OCCO4)o2)cc1	–	–	–	–	–	–	·	·	·
Cc1nc2c(-c3ccc(F)cc3)c(C)nn2c(C)c1CCC(=O)N1CCC2(CC1)OCCO2	–	–	–	–	6.1	–	7792	–	+
CCC(=NCc1ccco1)c1c(O)n(C2CCCCC2)c(=O)[nH]c1=O	–	–	–	–	14	–	16640	–	+
Cc1nc2ncnn2c(C)c1CCC(=O)N1CCC2(CC1)OCCO2	–	–	–	–	2.8	–	–	–	–
CCOc1ccccc1C1SCC(=O)Nc2c1c(=O)[nH]n2C(CC)CC (stereo not given)	–	–	–	–	·	–	·	·	·
CCC(=NCc1cccnc1)c1c(O)n(C2CCCCC2)c(=O)[nH]c1=O	–	–	–	–	15	–	9572	–	+
O=c1[nH]c(=O)n(CCc2ccc(F)cc2)c(O)c1C=NCCCN1CCOCC1	–	–	–	–	12	–	–	–	–
CC(=NCCCN1CCCCC1)c1c(O)n(Cc2ccccc2)c(=O)[nH]c1=O	–	–	–	–	–	–	·	·	·
CCOC(=O)c1cc2c(cn1)[nH]c1ccccc12	–	–	–	–	16	–	15472	–	+
Cc1[nH]c2c(C(F)(F)F)cccc2c1CCN	–	–	–	–	7.8	–	–	·	–
Cc1cccc(N2C(=O)NC(=O)C(=Cc3ccc(N(C)C)cc3)C2=O)c1	·	·	·	·	·	–	·	·	·
Cn1c(O)c(C(=O)c2ccccc2)c(=O)n(C)c1=O	–	–	–	–	8.4	·	–	–	–
COc1ccc(CCC(=O)N2CCC3(CC2)OCCO3)cc1	–	–	–	–	·	–	·	·	·
Cc1nn(Cc2ccccc2)c(C)c1C(=O)OCC(=O)Nc1ccccc1SCC#N	–	–	–	–	4.2	–	8752	·	+
C[C@@H]1CC[C@@]2(NC1)OC1C[C@H]3C4CC=C5CC(O)CCC5(C)C4CCC3(C)C1[C@@H]2C (stereo not given in full)	·	·	·	·	·	–	·	·	·
CC(=NCc1ccco1)c1c(O)n(Cc2ccccc2)c(=O)[nH]c1=O	–	–	–	–	4.5	–	10196	–	+
c1ccc2c(c1)CNc1ccccc1O2	–	·	·	–	–	–	·	·	·
Cc1ccc(S(=O)(=O)ON2CC2(C(F)(F)F)C(F)(F)F)cc1 (stereo not given)	·	·	·	·	·	–	·	·	·
CCC(=O)c1c(O)n(C2CCCCCC2)c(=O)[nH]c1=O	–	–	–	–	–	–	·	·	·
CCOC(=O)c1c(C)n(Cc2ccco2)c2ccc(OC)cc12	–	–	–	–	3.9	–	–	–	–
COC(=O)c1c(N)n(Cc2ccc(OC)cc2)c2nc3ccccc3nc12	–	–	–	–	7	–	8940	–	+
CC(=O)OC1CCC2(C)C(=CCC3C4C/C(=C\c5ccc([N+](=O)[O-])cc5)C(=O)C4(C)CCC32)C1 (stereo not given)	·	·	·	·	·	–	·	·	·
CC(=NCc1cccnc1)c1c(O)n(C2CCCCC2)c(=O)[nH]c1=O	–	–	–	–	6	–	9208	–	+
CCCCc1nc2ccccc2c(=O)n1-c1ccc(O)cc1	–	–	–	–	3.7	–	8012	–	+
CCCCOc1ccc(CC2C(=O)N(C)C(=O)N(C)C2=O)cc1	–	–	–	–	–	–	·	·	·
CN(C)CCc1nn[nH]n1	–	–	–	–	·	–	·	·	·
CC(C(=O)N1CCC2(CC1)OCCO2)C1Sc2ccccc2NC1=O (stereo not given)	–	–	–	–	–	–	·	·	·
COCCOC(=O)c1c(N)n(Cc2ccc(OC)cc2)c2nc3ccccc3nc12	–	–	–	–	6.3	–	12708	–	+

Screening results deposited in PubChem BioAssay by several laboratories.
